Assay results reported in ChEMBL document CHEMBL2086252, “Syntheses and evaluation of anticonvulsant activity of novel branched alkyl carbamates” (J Med Chem, 2012).
Calls of active or inactive are those of the source.

Columns and labels:
[1] = system: Mus musculus; test: Anticonvulsant activity in albino CF1 mouse assessed as protection against subcutaneous metrazol-induced seizures at 100 mg/kg, ip after 4 hrs; format: functional, organism-based; design: dose 100 mg/kg
How it was run: (§1)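 Mice dosed ip at 30, 100 or 300 mg/kg, then tested 0.5 h and 4 h after administration in the MES or scMet test. Protection was recorded as animals protected over animals tested. Neurotoxicity was recorded as motor impairment or sedation, as animals affected over animals tested.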

[2] = system: Rattus norvegicus; test: Anticonvulsant activity in Sprague-Dawley albino rat assessed as protection against maximal electroshock-induced seizures at 30 mg/kg, po after 4 hrs; format: functional, organism-based; design: dose 30 mg/kg
How it was run: (§2)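 Rats dosed orally. Anti-MES protection was scored as animals protected over animals tested at each time after dosing. Neurotoxicity was scored as motor impairment or sedation, as animals affected over animals tested.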

[3] = system: Rattus norvegicus; test: Neurotoxicity in pilocarpine-induced status epilepticus Sprague-Dawley albino rat model assessed as minimal motor impairment at 100 mg/kg, ip after 1 hr by rotarod test; format: toxicity, organism-based; design: dose 100 mg/kg, route intraperitoneal; settings: in vivo
[4] = system: Rattus norvegicus; test: Neurotoxicity in pilocarpine-induced status epilepticus Sprague-Dawley albino rat model assessed as minimal motor impairment at 30 mg/kg, ip after 1 hr by rotarod test; format: toxicity, organism-based; design: dose 30 mg/kg, route intraperitoneal; settings: in vivo
How it was run: (§3)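 Rat pilocarpine status epilepticus model: test carbamate given at 0 or 30 min after the first observed Racine stage 3 motor seizure, which marks SE onset. Neurotoxicity was scored within the same model.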

[5] = system: Rattus norvegicus; test: Neurotoxicity in pilocarpine-induced status epilepticus Sprague-Dawley albino rat model assessed as minimal motor impairment at 30 mg/kg, ip after 0.25 hr by rotarod test; format: toxicity, organism-based; design: dose 30 mg/kg, route intraperitoneal; settings: in vivo; how it was run: as §3
[6] = system: Rattus norvegicus; test: Anticonvulsant activity in Sprague-Dawley albino rat assessed as protection against pilocarpine-induced status epilepticus at 65 mg/kg, ip; format: functional, organism-based; design: dose 65 mg/kg
How it was run: (§4)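 Pilocarpine status epilepticus model in rats. Number and severity of convulsive seizures were observed behaviourally.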

[7] = system: Rattus norvegicus; test: Neurotoxicity in pilocarpine-induced status epilepticus Sprague-Dawley albino rat model assessed as minimal motor impairment at 30 mg/kg, ip after 4 hrs by rotarod test; format: toxicity, organism-based; design: dose 30 mg/kg, route intraperitoneal; settings: in vivo; how it was run: as §3
[8] = system: Rattus norvegicus; test: Anticonvulsant activity in Sprague-Dawley albino rat assessed as protection against maximal electroshock-induced seizures at 30 mg/kg, po after 15 mins; format: functional, organism-based; design: dose 30 mg/kg; how it was run: as §2
[9] = system: Mus musculus; test: Neurotoxicity in albino CF1 mouse assessed as minimal motor impairment at 300 mg/kg, ip after 0.5 hrs by rotarod test; format: toxicity, organism-based; design: dose 300 mg/kg, route intraperitoneal; settings: in vivo; how it was run: as §1
[10] = system: Mus musculus; test: Anticonvulsant activity in albino CF1 mouse assessed as protection against subcutaneous metrazol-induced seizures at 300 mg/kg, ip after 0.5 hrs; format: functional, organism-based; design: dose 300 mg/kg; how it was run: as §1
[11] = system: Mus musculus; test: Anticonvulsant activity in albino CF1 mouse assessed as protection against subcutaneous metrazol-induced seizures at 100 mg/kg, ip after 0.5 hrs; format: functional, organism-based; design: dose 100 mg/kg; how it was run: as §1
[12] = system: Rattus norvegicus; test: Neurotoxicity in pilocarpine-induced status epilepticus Sprague-Dawley albino rat model assessed as minimal motor impairment at 300 mg/kg, ip after 4 hrs by rotarod test; format: toxicity, organism-based; design: dose 300 mg/kg, route intraperitoneal; settings: in vivo; how it was run: as §3
[13] = system: Rattus norvegicus; test: Neurotoxicity in pilocarpine-induced status epilepticus Sprague-Dawley albino rat model assessed as minimal motor impairment at 65 mg/kg, ip after 0.5 hrs by rotarod test; format: toxicity, organism-based; design: dose 65 mg/kg, route intraperitoneal; settings: in vivo; how it was run: as §3
[14] = system: Mus musculus; test: Anticonvulsant activity in albino CF1 mouse assessed as protection against maximal electroshock-induced seizures at 100 mg/kg, ip after 0.5 hrs; format: functional, organism-based; design: dose 100 mg/kg; how it was run: as §1
[15] = system: Rattus norvegicus; test: Neurotoxicity in pilocarpine-induced status epilepticus Sprague-Dawley albino rat model assessed as minimal motor impairment at 300 mg/kg, ip after 0.25 hr by rotarod test; format: toxicity, organism-based; design: dose 300 mg/kg, route intraperitoneal; settings: in vivo; how it was run: as §3
[16] = system: Mus musculus; test: Anticonvulsant activity in albino CF1 mouse assessed as protection against subcutaneous metrazol-induced seizures at 300 mg/kg, ip after 4 hrs; format: functional, organism-based; design: dose 300 mg/kg; how it was run: as §1
[17] = system: Rattus norvegicus; test: Neurotoxicity in pilocarpine-induced status epilepticus Sprague-Dawley albino rat model assessed as minimal motor impairment at 300 mg/kg, ip after 0.5 hrs by rotarod test; format: toxicity, organism-based; design: dose 300 mg/kg, route intraperitoneal; settings: in vivo; how it was run: as §3
[18] = system: Rattus norvegicus; test: Neurotoxicity in pilocarpine-induced status epilepticus Sprague-Dawley albino rat model assessed as minimal motor impairment at 30 mg/kg, ip after 2 hrs by rotarod test; format: toxicity, organism-based; design: dose 30 mg/kg, route intraperitoneal; settings: in vivo; how it was run: as §3
[19] = system: Rattus norvegicus; test: Neurotoxicity in Sprague-Dawley albino rat assessed as minimal motor impairment at 30 mg/kg, po by rotarod test; format: toxicity, organism-based; design: dose 30 mg/kg, route oral; settings: in vivo; how it was run: as §2
[20] = system: Mus musculus; test: Neurotoxicity in albino CF1 mouse assessed as minimal motor impairment at 100 mg/kg, ip after 0.5 hrs by rotarod test; format: toxicity, organism-based; design: dose 100 mg/kg, route intraperitoneal; settings: in vivo; how it was run: as §1
[21] = system: Rattus norvegicus; test: Anticonvulsant activity in Sprague-Dawley albino rat assessed as protection against maximal electroshock-induced seizures at 30 mg/kg, po after 2 hrs; format: functional, organism-based; design: dose 30 mg/kg; how it was run: as §2
[22] = system: Mus musculus; test: Anticonvulsant activity in albino CF1 mouse assessed as protection against subcutaneous metrazol-induced seizures at 30 mg/kg, ip after 0.5 hrs; format: functional, organism-based; design: dose 30 mg/kg; how it was run: as §1
[23] = system: Rattus norvegicus; test: Neurotoxicity in pilocarpine-induced status epilepticus Sprague-Dawley albino rat model assessed as minimal motor impairment at 100 mg/kg, ip after 0.5 hrs by rotarod test; format: toxicity, organism-based; design: dose 100 mg/kg, route intraperitoneal; settings: in vivo
[24] = system: Rattus norvegicus; test: Neurotoxicity in pilocarpine-induced status epilepticus Sprague-Dawley albino rat model assessed as minimal motor impairment at 100 mg/kg, ip after 2 hrs by rotarod test; format: toxicity, organism-based; design: dose 100 mg/kg, route intraperitoneal; settings: in vivo
[25] = system: Mus musculus; test: Anticonvulsant activity in albino CF1 mouse assessed as protection against maximal electroshock-induced seizures at 30 mg/kg, ip after 0.5 hrs; format: functional, organism-based; design: dose 30 mg/kg; how it was run: as §1
[26] = system: Rattus norvegicus; test: Neurotoxicity in pilocarpine-induced status epilepticus Sprague-Dawley albino rat model assessed as minimal motor impairment at 100 mg/kg, ip after 4 hrs by rotarod test; format: toxicity, organism-based; design: dose 100 mg/kg, route intraperitoneal; settings: in vivo
[27] = system: Mus musculus; test: Neurotoxicity in albino CF1 mouse assessed as minimal motor impairment at 30 mg/kg, ip after 4 hrs by rotarod test; format: toxicity, organism-based; design: dose 30 mg/kg, route intraperitoneal; settings: in vivo; how it was run: as §1
[28] = system: Rattus norvegicus; test: Anticonvulsant activity in ip dosed Sprague-Dawley albino rat assessed as protection against pilocarpine-induced status epilepticus after 0.5 hrs; format: functional; how it was run: as §4
[29] = system: Mus musculus; test: Neurotoxicity in albino CF1 mouse assessed as minimal motor impairment at 100 mg/kg, ip after 4 hrs by rotarod test; format: toxicity, organism-based; design: dose 100 mg/kg, route intraperitoneal; settings: in vivo; how it was run: as §1
[30] = system: Rattus norvegicus; test: Neurotoxicity in pilocarpine-induced status epilepticus Sprague-Dawley albino rat model assessed as minimal motor impairment at 100 mg/kg, ip after 0.25 hr by rotarod test; format: toxicity, organism-based; design: dose 100 mg/kg, route intraperitoneal; settings: in vivo
[31] = system: Rattus norvegicus; test: Neurotoxicity in pilocarpine-induced status epilepticus Sprague-Dawley albino rat model assessed as minimal motor impairment at 300 mg/kg, ip after 2 hrs by rotarod test; format: toxicity, organism-based; design: dose 300 mg/kg, route intraperitoneal; settings: in vivo; how it was run: as §3
[32] = system: Mus musculus; test: Anticonvulsant activity in albino CF1 mouse assessed as protection against subcutaneous metrazol-induced seizures at 30 mg/kg, ip after 4 hrs; format: functional, organism-based; design: dose 30 mg/kg; how it was run: as §1
[33] = system: Rattus norvegicus; test: Neurotoxicity in pilocarpine-induced status epilepticus Sprague-Dawley albino rat model assessed as minimal motor impairment at 30 mg/kg, ip after 0.5 hrs by rotarod test; format: toxicity, organism-based; design: dose 30 mg/kg, route intraperitoneal; settings: in vivo; how it was run: as §3
[34] = system: Mus musculus; test: Neurotoxicity in albino CF1 mouse assessed as minimal motor impairment at 300 mg/kg, ip after 4 hrs by rotarod test; format: toxicity, organism-based; design: dose 300 mg/kg, route intraperitoneal; settings: in vivo; how it was run: as §1
[35] = system: Mus musculus; test: Neurotoxicity in albino CF1 mouse assessed as minimal motor impairment at 30 mg/kg, ip after 0.5 hrs by rotarod test; format: toxicity, organism-based; design: dose 30 mg/kg, route intraperitoneal; settings: in vivo; how it was run: as §1
[36] = system: Mus musculus; test: Anticonvulsant activity in albino CF1 mouse assessed as protection against maximal electroshock-induced seizures at 300 mg/kg, ip after 4 hrs; format: functional, organism-based; design: dose 300 mg/kg; how it was run: as §1
[37] = system: Mus musculus; test: Anticonvulsant activity in albino CF1 mouse assessed as protection against maximal electroshock-induced seizures at 300 mg/kg, ip after 0.5 hrs; format: functional, organism-based; design: dose 300 mg/kg; how it was run: as §1
[38] = system: Mus musculus; test: Anticonvulsant activity in albino CF1 mouse assessed as protection against maximal electroshock-induced seizures at 100 mg/kg, ip after 4 hrs; format: functional, organism-based; design: dose 100 mg/kg; how it was run: as §1
[39] = system: Rattus norvegicus; test: Neurotoxicity in pilocarpine-induced status epilepticus Sprague-Dawley albino rat model assessed as minimal motor impairment at 300 mg/kg, ip after 1 hr by rotarod test; format: toxicity, organism-based; design: dose 300 mg/kg, route intraperitoneal; settings: in vivo; how it was run: as §3
[40] = system: Mus musculus; test: Anticonvulsant activity in albino CF1 mouse assessed as protection against maximal electroshock-induced seizures at 30 mg/kg, ip after 4 hrs; format: functional, organism-based; design: dose 30 mg/kg; how it was run: as §1

CCCC(COC(N)=O)C(C)C (racemic)
151 mg/kg: ED97 [28]
Non-toxic: Activity [4] | Activity [5] | Activity [7] | Activity [13] | Activity [18] | Activity [19] | Activity [20] | Activity [24] | Activity [26] | Activity [27] | Activity [29] | Activity [33] | Activity [34] | Activity [35]
active: Activity [6] | Activity [10] | Activity [14] | Activity [37]
Toxic: Activity [3] | Activity [9] | Activity [12] | Activity [15] | Activity [17] | Activity [23] | Activity [30] | Activity [31] | Activity [39]
inactive: Activity [1] | Activity [2] | Activity [8] | Activity [11] | Activity [16] | Activity [21] | Activity [22] | Activity [25] | Activity [32] | Activity [36] | Activity [38] | Activity [40]
107 mg/kg: ED50 [28]

CCC(C)C(COC(N)=O)C(C)C (racemic)
199 mg/kg: ED97 [28]
inactive: Activity [1] | Activity [16] | Activity [22] | Activity [25] | Activity [32] | Activity [36] | Activity [38] | Activity [40]
active: Activity [6] | Activity [10] | Activity [11] | Activity [14] | Activity [37]
Non-toxic: Activity [4] | Activity [5] | Activity [7] | Activity [13] | Activity [18] | Activity [24] | Activity [26] | Activity [27] | Activity [29] | Activity [33] | Activity [34] | Activity [35]
114 mg/kg: ED50 [28]
Toxic: Activity [9] | Activity [23] | Activity [30]
